Reference: ChEMBL document CHEMBL4765251, “Efficient identification of novel anti-glioma lead compounds by machine learning models” (Eur J Med Chem, 2020)

Tests used:
C6 = assay: Antiproliferative activity against rat C6 cells assessed as cell growth inhibition measured after 72 hrs by SRB assay; format: functional, cell-based; details: C6, 72 h
Astrocyte = assay: Cytotoxicity against Wistar rat astrocytes assessed as cell growth inhibition at 100 uM measured after 72 hrs by SRB assay; format: cell-based
U-251 = assay: Antiproliferative activity against human U251MG cells assessed as cell growth inhibition measured after 72 hrs by SRB assay; format: functional, cell-based; details: U-251, 72 h
[1] = Selectivity index, ratio of CC50 for Wistar rat astrocytes to EC50 for human U87MG cells
Summary of the method: (§1)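 Selectivity index is astrocyte CC50 divided by the glioma-line EC50, both from 72 h SRB assays. No index is given when astrocyte cytotoxicity could not be calculated at the highest concentration tested.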

U-87 MG = assay: Antiproliferative activity against human U87MG cells assessed as cell growth inhibition measured after 72 hrs by SRB assay; format: functional, cell-based, U-87MG ATCC
Summary of the method: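 U87MG human glioma cells grown in DMEM with 10% FBS at 37 °C, used up to 30 passages and treated at 40-50% confluence. Exposed to 0.1-100 µM for 72 h, with DMSO at most 0.1% final. TCA-fixed, stained with SRB, dye solubilized in Tris pH 10.5, read at 510 nm, expressed as % of DMSO controls. Mean ± SD of three independent assays.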

[2] = Cytotoxicity against Wistar rat astrocytes assessed as cell growth inhibition measured after 72 hrs by SRB assay; format: cell-based, Astrocyte
Summary of the method: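 Primary astrocytes taken from the cortex of 2-day-old Wistar rats by mechanical dissociation, grown on poly-L-lysine in high-glucose DMEM and treated at 90% confluence (12-15 days). Exposed to 0.1-100 µM for 72 h, then SRB assay with absorbance read at 510 nm against DMSO controls. Mean ± SD of three independent assays.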

[3] = Selectivity index, ratio of CC50 for Wistar rat astrocytes to EC50 for rat C6 cells; summary of the method: as §1
[4] = Selectivity index, ratio of CC50 for Wistar rat astrocytes to EC50 for human U-251 MG cells; summary of the method: as §1
Rattus norvegicus = species on record: Rattus norvegicus; assay: Inhibition of TrxR in rat liver assessed as reduction in TNB formation using DTNB and NADPH as substrate at 100 uM preincubated with enzyme for 15 mins followed by NADPH addition by absorbance based analysis; format: tissue-based
Summary of the method: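 TrxR activity was measured at 37 °C in 100 mM potassium phosphate pH 7.0 with 2 mg/mL DTNB and 0.01 mg/mL enzyme. Enzyme was preincubated for 15 min with compound or DMSO, then the reaction was started with 0.2 mg/mL NADPH. TNB formation was followed at 412 nm (ε 13.6 mM-1 cm-1). Assays were run in duplicate, with enzyme-free blanks subtracted.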

O=C(CS(=O)(=O)c1ccccc1)c1cc2ccccc2o1
EC50 (C6): > 50 µM | Activity (Astrocyte): Non-Toxic | EC50 (U-251): > 50 µM

O=C(/C=C/c1ccc([N+](=O)[O-])o1)c1ccc(I)cc1
Ratio CC50/EC50 [1]: 13.1 | EC50 (U-87 MG): 5.2 µM | CC50 at 72 h [2]: 68.2 µM | EC50 (C6): 2.1 µM | Ratio CC50/EC50 [3]: 32.5 | Ratio CC50/EC50 [4]: 5.4 | EC50 (U-251): 12.5 µM

CSc1ccc(C(=O)/C=C/c2ccc([N+](=O)[O-])o2)cc1
Ratio CC50/EC50 [1]: 7.3 | EC50 (U-87 MG): 3.9 µM | CC50 at 72 h [2]: 28.4 µM | EC50 (C6): 1.6 µM | Ratio CC50/EC50 [3]: 17.7 | Ratio CC50/EC50 [4]: 2 | inhibition (Rattus norvegicus): 56.4% | EC50 (U-251): 14.2 µM

COc1ccc(/C=C/C(=O)c2ccc(-c3ccccc3)cc2)cc1
EC50 (C6): > 50 µM | Activity (Astrocyte): Non-Toxic | EC50 (U-251): > 50 µM

CC(C)Oc1ccc(C(=O)NC(=S)Nc2cccc3ccccc23)cc1
EC50 (C6): > 50 µM | Activity (Astrocyte): Non-Toxic | EC50 (U-251): > 50 µM

Cc1ccc(S(=O)(=O)CC(=O)c2cccc([N+](=O)[O-])c2)cc1
EC50 (C6): > 50 µM | Activity (Astrocyte): Non-Toxic | EC50 (U-251): > 50 µM

O=C(/C=C/c1ccc(Cl)s1)c1ccc(N2CCCCC2)cc1
EC50 (C6): 36.6 µM | Activity (Astrocyte): Non-Toxic | EC50 (U-251): > 50 µM

O=C(/C=C/c1ccc([N+](=O)[O-])o1)c1ccc(C2CCCCC2)cc1
Ratio CC50/EC50 [1]: 6 | EC50 (U-87 MG): 9.5 µM | CC50 at 72 h [2]: 57.2 µM | EC50 (C6): 5.1 µM | Ratio CC50/EC50 [3]: 11.2 | Ratio CC50/EC50 [4]: 13 | EC50 (U-251): 4.4 µM

O=C(/C=C/c1ccc([N+](=O)[O-])o1)c1ccc(Br)cc1
Ratio CC50/EC50 [1]: 6.7 | EC50 (U-87 MG): 12.6 µM | CC50 at 72 h [2]: 85.4 µM | EC50 (C6): 2.7 µM | Ratio CC50/EC50 [3]: 31.6 | Ratio CC50/EC50 [4]: 3.9 | EC50 (U-251): 21.4 µM

CC(C)(C)c1ccc(C(=O)/C=C/c2ccc([N+](=O)[O-])o2)cc1
EC50 (C6): 28.6 µM | Activity (Astrocyte): Non-Toxic | EC50 (U-251): 44.5 µM

COc1ccc(/C=C/C(=O)c2cccc(I)c2)cc1
Ratio CC50/EC50 [1]: >7.5 | EC50 (U-87 MG): 13.4 µM | CC50 at 72 h [2]: > 100 µM | EC50 (C6): 14.6 µM | Ratio CC50/EC50 [3]: >6.8 | Ratio CC50/EC50 [4]: >4.7 | EC50 (U-251): 21.4 µM

C[N+](=O)c1ccc(/C=C/C(=O)c2ccc(N3CCOCC3)cc2)o1
Ratio CC50/EC50 [1]: 7.7 | EC50 (U-87 MG): 9.8 µM | CC50 at 72 h [2]: 75.8 µM | EC50 (C6): 6.6 µM | Ratio CC50/EC50 [3]: 11.5 | Ratio CC50/EC50 [4]: 2 | EC50 (U-251): 37.8 µM

COc1ccc(/C=C/C(=O)c2cccc(Br)c2)cc1
EC50 (C6): 22.3 µM | Activity (Astrocyte): Non-Toxic | EC50 (U-251): 32.1 µM

Cc1ccc(N2C(=O)CC(Sc3ncccc3C(=O)O)C2=O)cc1Cl (configuration not stated)
EC50 (C6): > 50 µM | Activity (Astrocyte): Non-Toxic | EC50 (U-251): > 50 µM

O=C(/C=C/c1ccc([N+](=O)[O-])o1)c1ccc(-c2ccccc2)cc1
EC50 (C6): 17.7 µM | Activity (Astrocyte): Non-Toxic | EC50 (U-251): 24.6 µM

O=C(/C=C/c1ccc([N+](=O)[O-])s1)c1ccc(-n2ccnc2)cc1
Ratio CC50/EC50 [1]: 4 | EC50 (U-87 MG): 10.1 µM | CC50 at 72 h [2]: 40.4 µM | EC50 (C6): 1.9 µM | Ratio CC50/EC50 [3]: 21.3 | Ratio CC50/EC50 [4]: 4.3 | EC50 (U-251): 9.4 µM

CSc1ccc(C(=O)/C=C/c2ccco2)cc1
EC50 (U-87 MG): 45.1 µM | CC50 at 72 h [2]: 98 µM | EC50 (C6): 14.4 µM | EC50 (U-251): 24 µM

CC(C)(C)c1ccc(C(=O)/C=C/c2ccco2)cc1
EC50 (U-87 MG): 32.3 µM | CC50 at 72 h [2]: 88.7 µM | EC50 (C6): 18.5 µM | inhibition (Rattus norvegicus): 3.6% | EC50 (U-251): 16.4 µM

CCC(=O)Oc1cccc2ccc(/C=C/c3ccccc3[N+](=O)[O-])nc12
Ratio CC50/EC50 [1]: 5.3 | EC50 (U-87 MG): 10.5 µM | CC50 at 72 h [2]: 55.2 µM | EC50 (C6): 6.3 µM | Ratio CC50/EC50 [3]: 8.7 | Ratio CC50/EC50 [4]: 5.4 | EC50 (U-251): 10.1 µM

O=C(/C=C/c1ccco1)c1ccc(C2CCCCC2)cc1
EC50 (C6): > 50 µM | Activity (Astrocyte): Non-Toxic | EC50 (U-251): 26.4 µM

O=C(/C=C/c1ccc([N+](=O)[O-])cc1)c1ccc(N2CCCCC2)cc1
EC50 (C6): > 50 µM | Activity (Astrocyte): Non-Toxic | EC50 (U-251): > 50 µM

Cc1ccc(C(=O)/C=C/c2ccco2)cc1
EC50 (U-87 MG): 19.2 µM | CC50 at 72 h [2]: > 100 µM | EC50 (C6): 7.8 µM | EC50 (U-251): 23.3 µM

O=C(/C=C/c1ccc([N+](=O)[O-])o1)c1ccc(-n2ccnc2)cc1
Ratio CC50/EC50 [1]: 3.4 | EC50 (U-87 MG): 13.4 µM | CC50 at 72 h [2]: 45.3 µM | EC50 (C6): 3.5 µM | Ratio CC50/EC50 [3]: 12.9 | Ratio CC50/EC50 [4]: 2 | EC50 (U-251): 22.6 µM

O=C(/C=C/c1cccc([N+](=O)[O-])c1)c1ccc(N2CCCCC2)cc1
EC50 (C6): 32.5 µM | Activity (Astrocyte): Non-Toxic | EC50 (U-251): 20.3 µM

CC(=O)c1ccc(NCCC(=O)c2cccs2)cc1
EC50 (C6): 46.6 µM | Activity (Astrocyte): Non-Toxic | EC50 (U-251): > 50 µM

CCCCc1ccc(C(=O)/C=C/c2ccco2)cc1
EC50 (U-87 MG): 12.3 µM | CC50 at 72 h [2]: > 100 µM | EC50 (C6): 8.4 µM | inhibition (Rattus norvegicus): 60.4% | EC50 (U-251): 6.4 µM

O=C(/C=C/c1ccc([N+](=O)[O-])o1)c1ccc(N2CCCC2)cc1
Ratio CC50/EC50 [1]: 1.8 | EC50 (U-87 MG): 35.4 µM | CC50 at 72 h [2]: 65.8 µM | EC50 (C6): 16.4 µM | Ratio CC50/EC50 [3]: 4 | Ratio CC50/EC50 [4]: 1.8 | EC50 (U-251): 35.9 µM

CN(C)c1ccc(/C=C/C(=O)c2ccc(-c3ccccc3)cc2)cc1
EC50 (C6): 49.5 µM | Activity (Astrocyte): Non-Toxic | EC50 (U-251): > 50 µM

O=C(/C=C/c1ccco1)c1ccc(N2CCOCC2)cc1
EC50 (C6): 23.6 µM | Activity (Astrocyte): Non-Toxic | EC50 (U-251): > 50 µM

Cc1ccc(S(=O)(=O)CC(=O)c2ccc(Cl)cc2Cl)cc1
EC50 (C6): > 50 µM | Activity (Astrocyte): Non-Toxic | EC50 (U-251): > 50 µM

Cc1no[n+]([O-])c1C(=O)c1no[n+]([O-])c1C(=O)c1no[n+]([O-])c1C
EC50 (C6): > 50 µM | Activity (Astrocyte): Non-Toxic | EC50 (U-251): > 50 µM

O=C(/C=C/c1ccc([N+](=O)[O-])o1)c1ccc(N2CCCCC2)cc1
EC50 (C6): 48.7 µM | Activity (Astrocyte): Non-Toxic | EC50 (U-251): > 50 µM

Cc1ccc(S(=O)(=O)/N=C/c2ccc(F)cc2)cc1
EC50 (C6): 48.9 µM | Activity (Astrocyte): Non-Toxic | EC50 (U-251): > 50 µM

Cc1nonc1C(=O)c1no[n+]([O-])c1C(=O)c1nonc1C
EC50 (C6): > 50 µM | Activity (Astrocyte): Non-Toxic | EC50 (U-251): > 50 µM

O=C(/C=C/c1ccc(Cl)s1)c1ccc(-n2ccnc2)cc1
EC50 (C6): 14.5 µM | Activity (Astrocyte): Non-Toxic | EC50 (U-251): 35.1 µM
